The source made the active and inactive calls. The rule behind the calls is not given here.
Experiments:
[1] = molecular target: T1, O-acyltransferase (Oryctolagus cuniculus, UniProt G1SFD9); assay: In vitro inhibition of acyl coenzyme A:cholesterol acyltransferase (ACAT) from rabbit intestinal microsomes
Summary of the method: (§1)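 Enzyme source is microsomes from rabbit intestine. Read-out is the concentration giving 50% inhibition of ACAT activity (IC50, nM). Some IC50 values were estimated relative to the IC50 of a reference inhibitor tested on the same enzyme batch.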

[2] = system: Rattus norvegicus; assay: In vivo hypocholesterolemic activity in cholesterol-fed rats by oral administration in a cholesterol enriched diet; assay type: functional
Summary of the method: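 Rats were fed a cholesterol-enriched diet, and compound was given orally as an admixture in that diet. Read-out is plasma total cholesterol against control, expressed as ED50 (the dose reducing it by 50%) or as percent reduction at the stated dose. Significance was tested by unpaired, two-tailed Student's t-test.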

[3] = In vitro inhibitory activity against acetylated LDL-induced accumulation of cholesteryl esters in mouse peritoneal macrophages; assay type: functional
Summary of the method: (§2)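 Mouse peritoneal macrophages were exposed to acetylated LDL, which induces accumulation of cholesteryl esters. Read-out is the IC50 (nM) for inhibiting that accumulation. Values given in parentheses are percent inhibition at the concentration indicated.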

[4] = system: Rattus norvegicus; assay: In vivo hypocholesterolemic activity in cholesterol-fed rats by oral administration by gavage in PEG400 as a vehicle; assay type: functional
Summary of the method: (§3)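 Cholesterol-fed rats were dosed orally by gavage with PEG400 as vehicle. Plasma total cholesterol was compared with control and reported as ED50 (the dose reducing it by 50%) or as percent reduction at the dose given. Significance was tested by unpaired two-tailed Student's t-test.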

[5] = system: Rattus norvegicus; assay: Percent reduction in cholesterol levels in rats at >0.1 mg/kg; assay type: functional
Summary of the method: (§4)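 In cholesterol-fed rats, compound was given orally either as a dietary admixture or by gavage in PEG400. Read-out is the percent reduction of plasma total cholesterol versus control at the dose indicated. Significance was assessed by unpaired, two-tailed Student's t-test.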

[6] = system: Rattus norvegicus; assay: Percent reduction in cholesterol levels in rats at 0.032 mg/kg; assay type: functional; summary of the method: as §4
[7] = In vitro inhibitory activity against acetylated LDL-induced accumulation of cholesteryl esters in mouse peritoneal macrophages at <10 nM concentration; assay type: functional; summary of the method: as §2
[8] = system: Rattus norvegicus; assay: Percent reduction in cholesterol levels in rats at >0.1 mg/kg; inactive; assay type: functional, organism-based; summary of the method: as §4
[9] = Adrenal toxicity in rabbits at 5 mg/kg i.v., expressed as drug-induced necrosis; + indicates necrosis observed; assay type: organism-based, Oryctolagus cuniculus; parameters: dose 5 mg/kg, route intravenous; conditions: rabbit, in vivo, iv
Summary of the method: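 Rabbits (n = 2) given a single 5 mg/kg iv dose as a solution in PEG400. Adrenal glands were examined for drug-induced necrosis of zona fasciculata cortical cells at 24 h after dosing. Each result is scored against controls as observed (+) or not observed (-).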

[10] = system: Rattus norvegicus; assay: In vivo hypocholesterolemic activity in cholesterol-fed rats by oral administration of compound by gavage in PEG400 as a vehicle; inactive at >1; assay type: functional, organism-based; summary of the method: as §3
[11] = system: Rattus norvegicus; assay: Percent reduction in cholesterol levels in rats at <0.01 mg/kg; assay type: functional; summary of the method: as §4
[12] = system: Rattus norvegicus; assay: Percent reduction in cholesterol levels in rats at <0.1 mg/kg; inactive; assay type: functional, organism-based; conditions: in the assay text read “>0.1 mg/kg” for “<0.1 mg/kg”; summary of the method: as §4
[13] = system: Rattus norvegicus; assay: Percent reduction in cholesterol levels in rats at >1 mg/kg; assay type: functional; summary of the method: as §4
[14] = system: Rattus norvegicus; assay: Percent reduction in cholesterol levels in rats at <0.1 mg/kg; assay type: functional; summary of the method: as §4
[15] = molecular target: T1, O-acyltransferase; assay: In vitro inhibitory activity against Acyl coenzyme A:cholesterol acyltransferase from rabbit intestinal microsomes; assay type: functional; summary of the method: as §1
[16] = system: Rattus norvegicus; assay: Percent reduction in cholesterol levels in rats at <1 mg/kg; assay type: functional; summary of the method: as §4
[17] = system: Rattus norvegicus; assay: Percent reduction in cholesterol levels in rats at 0.01 mg/kg; assay type: functional; summary of the method: as §4

T1 sequence (G1SFD9 1-524): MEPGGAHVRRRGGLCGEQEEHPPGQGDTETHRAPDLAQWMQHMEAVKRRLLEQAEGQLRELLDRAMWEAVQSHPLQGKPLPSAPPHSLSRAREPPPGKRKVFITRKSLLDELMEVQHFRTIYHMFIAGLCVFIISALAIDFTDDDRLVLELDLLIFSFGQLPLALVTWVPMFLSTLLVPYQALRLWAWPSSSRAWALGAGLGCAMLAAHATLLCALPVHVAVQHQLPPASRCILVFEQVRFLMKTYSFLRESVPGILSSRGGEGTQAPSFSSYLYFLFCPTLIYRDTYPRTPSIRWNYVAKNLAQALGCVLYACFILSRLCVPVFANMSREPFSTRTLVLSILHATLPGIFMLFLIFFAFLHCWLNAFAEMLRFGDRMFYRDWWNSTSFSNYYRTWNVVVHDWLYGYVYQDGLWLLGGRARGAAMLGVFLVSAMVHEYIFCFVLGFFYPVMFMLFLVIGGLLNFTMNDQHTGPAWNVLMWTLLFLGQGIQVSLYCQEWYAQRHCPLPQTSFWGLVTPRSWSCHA

| SMILES | IC50 [1] [nM] | ED50 [2] [mg/kg] | IC50 [3] [nM] | ED50 [4] [mg/kg] | other results |
| --- | --- | --- | --- | --- | --- |
| Cc1ccc(NC(=O)N(Cc2ccc(Oc3ccc(F)cc3)cc2)C2CCCCCC2)c(Cl)n1 | 19 | > 0.1 |  |  |  |
| CSc1cc(C)nc(SC)c1NC(=O)N(CCCc1ccccc1)Cc1ccc(Oc2ccc(F)cc2)cc1 | 28 | 0.025 | 40 |  |  |
| CSc1cc(C)nc(SC)c1NC(=O)N(Cc1ccc(Oc2ccc(F)cc2)cc1)[C@H](C)c1ccccc1 | 19 | 0.095 | 110 | 4.6 |  |
| Cc1cc(Cl)c(NC(=O)N(Cc2ccc(Oc3ccc(F)cc3)cc2)C2CCCCCC2)c(Cl)n1 | 14 | > 0.1 |  |  | Reduction [5]: 38% |
| COc1nc(C)cc(SC)c1NC(=O)N(Cc1ccc(Oc2ccc(F)cc2)cc1)C1CCCCCC1 | 29 | < 0.032 | 13 | 1.4 | Reduction [6]: 62% |
| COc1ccc(CN(Cc2ccc(Oc3ccc(F)cc3)cc2)C(=O)Nc2c(SC)cc(C)nc2SC)cc1 | 29 | > 0.1 |  |  | Reduction [5]: 24% |
| CSc1cc(C)nc(SC)c1NC(=O)N(Cc1ccc(Oc2ccc(Br)cc2)cc1)C1CCCCCC1 | 28 | 0.02 | < 10 |  | Inhibition [7]: 75% |
| CSc1cc(C)nc(SC)c1NC(=O)N(Cc1ccc(Oc2ccc(F)cc2)cc1)[C@@H](C)c1ccccc1 | 19 | > 0.1 | 260 |  | Reduction [8]: inactive |
| CSc1nc(C)nc(SC)c1NC(=O)N(Cc1ccc(Oc2ccc(F)cc2)cc1)C1CCCCCC1 | 56 | 0.069 | 20 | 0.45 | Toxicity [9]: necrosis observed |
| CSc1cc(C)nc(SC)c1NC(=O)N(Cc1ccc(Oc2ccc(F)cc2)cc1)C1CCCCCC1 |  | 0.034 | 48 | 0.11 | Toxicity [9]: necrosis observed |
| CSc1cc(C)nc(SC)c1NC(=O)N(Cc1ccc(Oc2ccc(F)cc2)cc1)C(C)(C)c1ccccc1 | 24 |  | 52 |  | ED50 [10]: inactive |
| CSc1cc(C)nc(SC)c1NC(=O)N(Cc1ccccc1)Cc1ccc(Oc2ccc(F)cc2)cc1 | 9.1 | < 0.01 | < 10 |  | Inhibition [7]: 77%; Reduction [11]: 58% |
| O=C(Nc1c(F)cc(F)cc1F)N(Cc1ccccc1)Cc1cccc(-c2cc[nH]n2)c1 |  |  | 7400 |  |  |
| CSc1cc(C)nc(S(C)(=O)=O)c1NC(=O)N(Cc1ccc(Oc2ccc(F)cc2)cc1)C1CCCCCC1 | 78 | > 0.1 | 15 |  | Reduction [12]: inactive |
| CSc1cc(C)nc(SC)c1NC(=O)N(Cc1ccccc1)Cc1cccc(-c2cc[nH]n2)c1 |  |  | 350 |  |  |
| CCOCCN(Cc1ccc(Oc2ccc(F)cc2)cc1)C(=O)Nc1c(SC)cc(C)nc1SC | 24 | > 0.1 |  |  | Reduction [5]: 26% |

| SMILES | IC50 [1] [nM] | ED50 [2] [mg/kg] | IC50 [3] [nM] | ED50 [4] [mg/kg] | other results |
| --- | --- | --- | --- | --- | --- |
| Cc1cc(C)c(NC(=O)N(Cc2ccc(Oc3ccc(F)cc3)cc2)C2CCCCCC2)c(C)c1 | 25 | 0.045 | 80 | 5.3 |  |
| Cc1cc(S(C)(=O)=O)c(NC(=O)N(Cc2ccc(Oc3ccc(F)cc3)cc2)C2CCCCCC2)c(S(C)(=O)=O)n1 | 45 | 0.068 | 215 | 0.63 |  |
| Cc1cc(S(C)(=O)=O)c(NC(=O)N(Cc2ccc(Oc3ccc(F)cc3)cc2)C2CCCCCC2)c(Cl)n1 | 30 | > 0.1 | 350 | > 1 | Reduction [5]: 46%; Reduction [13]: 34% |
| CSc1cc(C)nc(Cl)c1NC(=O)N(Cc1ccc(Oc2ccc(F)cc2)cc1)C1CCCCCC1 | 46 | 0.022 | 47 | 0.17 | Toxicity [9]: necrosis observed |
| CSc1cc(C)nc(SC)c1NC(=O)N(Cc1ccccc1)Cc1ccc(Oc2ccc(Br)cc2)cc1 | 10 | 0.011 | 14 | < 0.1 | Reduction [14]: 54% |
| CSc1cc(C)nc(SC)c1NC(=O)N(Cc1ccc(Oc2ccc(F)cc2)cc1)Cc1c(C)cccc1C |  |  | 21 |  | IC50 [15]: 26 nM |
| CSc1cc(C)nc(SC)c1NC(=O)N(Cc1cccc(Oc2ccc(F)cc2)c1)C1CCCCCC1 | 73 | < 0.1 | 2.9 |  |  |
| CSc1cc(C)nc(SC)c1NC(=O)N(Cc1ccc(Oc2ccc(F)cc2)cc1)C1CCOCC1 | 46 | < 0.1 |  |  | Reduction [14]: 58% |
| COc1cc(C)nc(OC)c1NC(=O)N(Cc1ccc(Oc2ccc(F)cc2)cc1)C1CCCCCC1 | 33 | 0.032 | 350 | 4.5 |  |
| Cc1cc(C)c(NC(=O)N(Cc2ccc(Oc3ccc(F)cc3)cc2)C2CCCCCC2)c(C)n1 | 62 | 0.044 | 240 | 0.77 |  |
| CSc1nc(C)cc(Cl)c1NC(=O)N(Cc1ccc(Oc2ccc(F)cc2)cc1)C1CCCCCC1 | 12 | < 0.1 | 350 | > 1 | Reduction [14]: 77%; Reduction [13]: 48% |
| COc1nc(C)ccc1NC(=O)N(Cc1ccc(Oc2ccc(F)cc2)cc1)C1CCCCCC1 | 39 | > 0.1 |  |  | Reduction [8]: inactive |
| CSc1cc(C)nc(C)c1NC(=O)N(Cc1ccc(Oc2ccc(F)cc2)cc1)C1CCCCCC1 | 90 |  | 35 | < 1 | Reduction [16]: 72% |
| CSc1cc(C)nc(SC)c1NC(=O)N(Cc1ccc(Oc2ccc(F)cc2)cc1)C1CCCCC1 | 23 | < 0.01 | < 10 |  | Inhibition [7]: 61%; Reduction [17]: 63% |
| CSc1cc(C)nc(SC)c1NC(=O)N(CCc1ccccc1)Cc1ccc(Oc2ccc(F)cc2)cc1 | 16 | 0.016 | 6.1 | 2.7 |  |

From ChEMBL document CHEMBL1131165, “Inhibitors of acyl-CoA:cholesterol O-acyltransferase. 3. Discovery of a novel series of N-alkyl-N-[(fluorophenoxy)benzyl]-N'-arylureas with weak toxicological effects on adrenal glands” (J Med Chem, 1998)
